Data from ChEMBL document CHEMBL2016491, “Synthesis and structure-activity relationships of (aryloxy)quinazoline ureas as novel, potent, and selective vascular endothelial growth factor receptor-2 inhibitors” (J Med Chem, 2012).

Key:
HT-29 [1] = assay: Antiproliferative activity against human HT-29 cells at 10 uM after 72 hrs by MTS assay; assay type: functional; settings: HT-29, 72 h
Summary of the method: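 Single-concentration test at 10 μM, with compound in <0.1% DMSO. Cells were plated at 3000/well in triplicate, given a 24 h pre-incubation, then treated for 72 h at 37 °C, 5% CO2. Growth inhibition (%) was read by MTS. HT29 was grown in DMEM + Glutamax-I with 10% FBS. Mean of at least three independent experiments.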

MCF7 [2] = assay: Antiproliferative activity against human MCF7 cells at 10 uM after 72 hrs by MTS assay; assay type: functional; settings: MCF7, 72 h
[3] = Solubility of the compound; assay type: physicochemical
PC-3 = assay: Antiproliferative activity against human PC3 cells at 10 uM after 72 hrs by MTS assay; assay type: functional; settings: PC-3, 72 h
[4] = target: Vascular endothelial growth factor receptor 2 (Homo sapiens, UniProt P35968); assay: Inhibition of recombinant human VEGFR-2 using poly(Glu4/Tyr) and [gamma32P]ATP as substrate after 1 hr by scintillation counting
[5] = target: Epidermal growth factor receptor (Homo sapiens, UniProt P00533); assay: Inhibition of human EGFR expressed in human A431 cells using poly(Glu4/Tyr) and [gamma32P]ATP as substrate after 1 hr by scintillation counting; set-up: species or system A-431
HT-29 [6] = assay: Antiproliferative activity against human HT-29 cells after 72 hrs by MTS assay; settings: HT-29, 72 h
MCF7 [7] = assay: Antiproliferative activity against human MCF7 cells after 72 hrs by MTS assay; settings: MCF7, 72 h

Chain of Vascular endothelial growth factor receptor 2 (P35968 whole entry): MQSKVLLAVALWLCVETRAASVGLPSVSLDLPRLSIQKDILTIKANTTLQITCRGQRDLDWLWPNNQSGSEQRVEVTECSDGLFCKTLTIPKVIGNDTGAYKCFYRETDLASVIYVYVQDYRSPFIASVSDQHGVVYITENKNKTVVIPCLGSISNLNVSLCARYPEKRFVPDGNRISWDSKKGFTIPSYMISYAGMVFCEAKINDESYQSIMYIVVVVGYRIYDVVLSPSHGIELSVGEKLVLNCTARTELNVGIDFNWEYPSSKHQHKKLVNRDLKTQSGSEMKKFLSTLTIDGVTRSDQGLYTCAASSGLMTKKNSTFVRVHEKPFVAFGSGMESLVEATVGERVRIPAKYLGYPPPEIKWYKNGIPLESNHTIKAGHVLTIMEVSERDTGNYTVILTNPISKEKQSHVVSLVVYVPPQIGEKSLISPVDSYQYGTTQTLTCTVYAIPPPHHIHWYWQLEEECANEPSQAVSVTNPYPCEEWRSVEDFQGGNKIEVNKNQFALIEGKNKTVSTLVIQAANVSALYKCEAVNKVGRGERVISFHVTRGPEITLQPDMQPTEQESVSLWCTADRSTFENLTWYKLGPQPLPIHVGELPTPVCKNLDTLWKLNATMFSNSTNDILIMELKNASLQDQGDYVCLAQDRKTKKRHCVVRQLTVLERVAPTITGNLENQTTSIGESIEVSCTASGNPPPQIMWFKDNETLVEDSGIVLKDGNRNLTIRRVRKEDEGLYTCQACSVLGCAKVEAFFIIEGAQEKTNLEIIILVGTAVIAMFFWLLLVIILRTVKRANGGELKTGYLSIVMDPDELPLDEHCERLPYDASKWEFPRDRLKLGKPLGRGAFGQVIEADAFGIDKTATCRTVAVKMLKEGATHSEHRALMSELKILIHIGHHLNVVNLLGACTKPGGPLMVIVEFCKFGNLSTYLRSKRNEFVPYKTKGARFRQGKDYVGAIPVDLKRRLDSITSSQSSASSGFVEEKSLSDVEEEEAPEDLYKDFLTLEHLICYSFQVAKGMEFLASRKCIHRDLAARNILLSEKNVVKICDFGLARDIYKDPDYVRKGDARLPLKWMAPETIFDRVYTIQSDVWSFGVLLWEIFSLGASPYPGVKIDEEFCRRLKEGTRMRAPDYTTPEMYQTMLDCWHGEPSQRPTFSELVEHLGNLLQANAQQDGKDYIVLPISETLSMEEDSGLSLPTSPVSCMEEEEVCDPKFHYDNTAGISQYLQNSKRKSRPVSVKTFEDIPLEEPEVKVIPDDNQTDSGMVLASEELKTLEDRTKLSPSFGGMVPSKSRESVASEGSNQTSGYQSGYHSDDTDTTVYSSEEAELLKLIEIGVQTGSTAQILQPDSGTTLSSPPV
Chain of Epidermal growth factor receptor (P00533 whole entry): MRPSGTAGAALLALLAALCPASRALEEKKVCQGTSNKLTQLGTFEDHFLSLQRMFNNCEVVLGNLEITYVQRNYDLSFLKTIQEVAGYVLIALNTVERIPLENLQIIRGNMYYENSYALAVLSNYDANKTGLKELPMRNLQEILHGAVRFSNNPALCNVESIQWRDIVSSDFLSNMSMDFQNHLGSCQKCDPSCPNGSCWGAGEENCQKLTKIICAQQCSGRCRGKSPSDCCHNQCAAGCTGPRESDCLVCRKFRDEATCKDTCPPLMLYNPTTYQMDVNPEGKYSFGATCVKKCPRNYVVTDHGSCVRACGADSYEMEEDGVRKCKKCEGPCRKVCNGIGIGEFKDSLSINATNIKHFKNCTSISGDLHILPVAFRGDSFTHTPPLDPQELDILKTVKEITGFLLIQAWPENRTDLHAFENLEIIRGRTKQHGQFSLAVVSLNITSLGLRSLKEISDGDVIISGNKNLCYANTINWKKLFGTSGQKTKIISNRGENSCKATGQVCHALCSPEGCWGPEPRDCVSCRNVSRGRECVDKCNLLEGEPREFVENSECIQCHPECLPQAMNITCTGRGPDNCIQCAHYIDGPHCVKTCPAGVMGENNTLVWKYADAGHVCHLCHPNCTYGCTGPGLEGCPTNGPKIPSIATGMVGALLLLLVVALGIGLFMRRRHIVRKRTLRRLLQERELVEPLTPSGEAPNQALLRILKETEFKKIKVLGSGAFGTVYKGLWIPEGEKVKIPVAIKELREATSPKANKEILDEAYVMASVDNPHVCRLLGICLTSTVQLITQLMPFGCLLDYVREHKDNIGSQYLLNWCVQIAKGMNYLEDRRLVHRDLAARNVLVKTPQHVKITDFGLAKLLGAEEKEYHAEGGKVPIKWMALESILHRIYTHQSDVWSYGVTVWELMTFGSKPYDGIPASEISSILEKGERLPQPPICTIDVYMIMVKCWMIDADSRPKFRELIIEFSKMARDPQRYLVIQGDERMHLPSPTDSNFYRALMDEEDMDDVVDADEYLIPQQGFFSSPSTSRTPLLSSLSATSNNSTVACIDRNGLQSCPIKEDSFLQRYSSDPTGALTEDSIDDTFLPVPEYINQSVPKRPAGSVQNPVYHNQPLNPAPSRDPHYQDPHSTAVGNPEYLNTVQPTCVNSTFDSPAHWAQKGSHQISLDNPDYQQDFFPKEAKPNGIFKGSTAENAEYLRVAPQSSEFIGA

Structure (SMILES)	inhibition at 10 µM (HT-29 [1]) [%]	inhibition at 10 µM (MCF7 [2]) [%]	solubility [3]	inhibition at 10 µM (PC-3) [%]	IC50 [4] [µM]	IC50 [5] [µM]	IC50 (HT-29 [6]) [µM]	IC50 (MCF7 [7]) [µM]
COc1cc2ncnc(Oc3ccc(NC(=O)Nc4ccccc4)cc3)c2cc1OC	10	12	Insoluble	23	–	–	–	–
COc1cc2ncnc(Oc3cccc(NC(=O)Nc4ccccc4)c3)c2cc1OC	–	–	Insoluble	–	–	–	–	–
COc1ccc(NC(=O)Nc2cccc(Oc3ncnc4cc(OC)c(OC)cc34)c2)cc1	–	–	Insoluble	–	–	–	–	–
COc1cc2ncnc(Nc3ccc(Br)cc3F)c2cc1OC	0	31	–	1	–	–	–	–
COc1cc2ncnc(Oc3ccc(F)c(Cl)c3)c2cc1OC	0	0	Insoluble	5	9.8	–	–	–
COC(=O)Nc1ccc(Nc2ncnc3cc(OC)c(OC)cc23)cc1	10	27	–	2	–	–	–	–
COC(=O)Nc1ccc(Oc2ncnc3cc(OC)c(OC)cc23)cc1	–	–	Insoluble	–	–	–	–	–
CCOC(=O)Nc1ccc(Nc2ncnc3cc(OC)c(OC)cc23)cc1	16	6	–	12	–	–	–	–
CCOC(=O)Nc1ccc(Oc2ncnc3cc(OC)c(OC)cc23)cc1	–	–	Insoluble	–	–	–	–	–
CCCCNC(=O)Nc1ccc(Oc2ncnc3cc(OC)c(OC)cc23)cc1	–	–	Insoluble	–	–	–	–	–
COc1cc2ncnc(Oc3ccc(NC(=O)Nc4ccc(Br)cc4)cc3)c2cc1OC	–	–	Insoluble	–	–	–	–	–
COc1cc2ncnc(Oc3ccc(NC(=O)Nc4ccc(F)cc4F)cc3)c2cc1OC	–	–	Insoluble	–	–	–	–	–
COc1cc2ncnc(Oc3ccc(NC(=O)Nc4ccc(F)c(Cl)c4)cc3)c2cc1OC	–	–	Insoluble	–	–	–	–	–
COc1cc2ncnc(Oc3ccc(NC(=O)Nc4ccc5ccccc5c4)cc3)c2cc1OC	–	–	Insoluble	–	–	–	–	–
COc1ccc(NC(=O)Nc2ccc(Oc3ncnc4cc(OC)c(OC)cc34)cc2)cc1	9	0	Insoluble	12	–	–	–	–
CCNC(=O)Nc1ccc(Nc2ncnc3cc(OC)c(OC)cc23)cc1	0	6	–	0	4.65	> 10	–	–
CCC(=O)Nc1ccc(Nc2ncnc3cc(OC)c(OC)cc23)cc1	–	–	–	–	–	> 10	–	–
CCCC(=O)Nc1ccc(Nc2ncnc3cc(OC)c(OC)cc23)cc1C	0	5	–	0	4	–	–	–
COC(=O)Nc1ccc(Nc2ncnc3cc(OC)c(OC)cc23)cc1Cl	22	0	–	19	–	–	–	–
CCCOC(=O)Nc1ccc(Nc2ncnc3cc(OC)c(OC)cc23)cc1C	18	0	–	6	–	–	–	–
CCCCOC(=O)Nc1ccc(Nc2ncnc3cc(OC)c(OC)cc23)cc1C	13	33	–	4	–	–	–	–
COc1cc2ncnc(Nc3ccc(NC(=O)OC(C)C)c(C)c3)c2cc1OC	–	–	–	–	–	5.8	–	–
CCCCNC(=O)Nc1ccc(Nc2ncnc3cc(OC)c(OC)cc23)cc1	16	26	–	14	5.8	> 10	–	–
COc1cccc(NC(=O)Nc2ccc(Nc3ncnc4cc(OC)c(OC)cc34)cc2)c1	–	–	–	–	–	> 10	–	–
CCN(CC)CCOc1cc2ncnc(Nc3ccc(F)c(Cl)c3)c2cc1OC	–	26	–	36	6.9	9.9	5.9	–

Structure (SMILES)	inhibition at 10 µM (HT-29 [1]) [%]	inhibition at 10 µM (MCF7 [2]) [%]	solubility [3]	inhibition at 10 µM (PC-3) [%]	IC50 [4] [µM]	IC50 [5] [µM]	IC50 (HT-29 [6]) [µM]	IC50 (MCF7 [7]) [µM]
CCN(CC)CCOc1cc2ncnc(Nc3ccc(Br)cc3F)c2cc1OC	–	10	–	16	1	> 10	7.5	–
CCN(CC)CCOc1cc2ncnc(Nc3ccc(C)c(Br)c3)c2cc1OC	–	–	–	36	6.45	9.45	2.55	9.6
CCN(CC)CCOc1cc2ncnc(Nc3ccc(NC(=O)OC)c(Cl)c3)c2cc1OC	38	0	–	0	5.2	> 10	–	–
CCOC(=O)Nc1ccc(Nc2ncnc3cc(OCCN(CC)CC)c(OC)cc23)cc1Cl	–	0	–	0	3.35	–	5.45	–
CCN(CC)CCOc1cc2ncnc(Nc3ccc(NC(=O)OC)c(C)c3)c2cc1OC	1	0	–	0	6.95	> 10	–	–
CCOC(=O)Nc1ccc(Nc2ncnc3cc(OCCN(CC)CC)c(OC)cc23)cc1C	11	0	–	0	–	–	–	–
CCNC(=O)Nc1ccc(Nc2ncnc3cc(OCCN(CC)CC)c(OC)cc23)cc1	0	0	–	0	6.6	> 10	–	–
CCN(CC)CCOc1cc2c(Nc3ccc(Br)cc3F)ncnc2cc1OC	35	0	–	0	7.45	9.1	–	–
CCOC(=O)Nc1ccc(Nc2ncnc3cc(OC)c(OCCN(CC)CC)cc23)cc1C	36	0	–	0	–	–	–	–
CCCCOc1cc2c(Nc3ccc(Br)cc3F)ncnc2cc1OCCN(CC)CC	–	–	–	31	5.3	> 10	3.6	7.7
CCCCOc1cc2c(Nc3ccc(NC(=O)OC)c(Cl)c3)ncnc2cc1OCCN(CC)CC	–	33	–	11	7.4	> 10	2.55	–
CCCCOc1cc2c(Nc3ccc(NC(=O)OCC)c(Cl)c3)ncnc2cc1OCCN(CC)CC	–	–	–	40	–	9.15	2.5	7.1
CCCCOc1cc2c(Nc3ccc(NC(=O)OC)c(C)c3)ncnc2cc1OCCN(CC)CC	–	0	–	0	9.4	> 10	6.15	–
CCCCOc1cc2c(Nc3ccc(NC(=O)OCC)c(C)c3)ncnc2cc1OCCN(CC)CC	–	0	–	0	–	–	5.8	–
COc1cc2ncnc(Oc3cccc(NC(C)=O)c3)c2cc1OC	–	–	Insoluble	–	–	–	–	–
COc1cccc(NC(=O)Nc2ccc(Oc3ncnc4cc(OC)c(OC)cc34)cc2)c1	–	–	Insoluble	–	–	> 10	–	–
COc1cc2ncnc(Oc3ccc(NC(=O)Nc4cccc(Br)c4)cc3)c2cc1OC	–	–	Insoluble	35	0.006	> 10	9.1	9.8
COc1cc2ncnc(Oc3ccc(NC(=O)Nc4ccc(Br)cc4)c(C)c3)c2cc1OC	2	3	Insoluble	7	0.04	> 10	–	–
COc1cc2ncnc(Oc3ccc(NC(=O)Nc4cccc(Br)c4)c(C)c3)c2cc1OC	36	30	Insoluble	25	0.004	> 10	–	–
COc1cc2ncnc(Oc3ccc(NC(=O)Nc4ccc(F)c(Cl)c4)c(C)c3)c2cc1OC	–	–	Insoluble	–	–	> 10	–	–
COc1cc2ncnc(Oc3ccc(NC(=O)Nc4ccc5ccccc5c4)c(C)c3)c2cc1OC	–	–	Insoluble	–	–	> 10	–	–
COc1cc2ncnc(Oc3ccc(NC(=O)NC4CCCCC4)cc3)c2cc1OC	–	–	Insoluble	–	–	–	–	–
COc1cc2ncnc(Nc3ccc(Br)cc3)c2cc1OC	2	42	–	37	0.8	3.6	–	–
COc1cc2ncnc(Nc3ccccc3)c2cc1OC	0	7	–	9	7	4.3	–	–
